Source: PubChem
OX1R antag-1: blocks the human orexin 1 receptor; 330,000 tested, 1.8% active; inhibition, % at 6.6 µM; OX1R-expressing cells, FRET antagonist read-out; O43613; in the data active means inhibition mostly above about 38%, no sharp cut-off; inactive means mostly below about 40%
Target sequence (O43613 whole entry, looked up): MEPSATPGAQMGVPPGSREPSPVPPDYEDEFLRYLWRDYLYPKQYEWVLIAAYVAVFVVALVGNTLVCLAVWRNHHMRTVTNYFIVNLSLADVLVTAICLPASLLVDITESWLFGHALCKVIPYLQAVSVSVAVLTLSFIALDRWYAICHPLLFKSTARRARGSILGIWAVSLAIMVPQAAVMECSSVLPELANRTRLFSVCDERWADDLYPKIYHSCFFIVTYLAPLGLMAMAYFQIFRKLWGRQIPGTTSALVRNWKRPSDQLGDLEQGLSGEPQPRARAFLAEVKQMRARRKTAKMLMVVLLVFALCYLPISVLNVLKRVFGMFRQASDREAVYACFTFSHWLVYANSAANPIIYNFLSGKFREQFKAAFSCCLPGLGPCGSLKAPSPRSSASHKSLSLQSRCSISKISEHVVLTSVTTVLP
GPR7 antag: blocks human GPR7 receptor signaling | P48145 | GPR7-expressing cells, fluorescence antagonist assay | inhibition, % at 4.4 µM | 290,000 tested, 1.1% active; in the data active means inhibition above about 16%, passing the limit was not always enough;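 further: cells stimulated with the agonist NPW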
Target sequence (P48145 whole entry, looked up): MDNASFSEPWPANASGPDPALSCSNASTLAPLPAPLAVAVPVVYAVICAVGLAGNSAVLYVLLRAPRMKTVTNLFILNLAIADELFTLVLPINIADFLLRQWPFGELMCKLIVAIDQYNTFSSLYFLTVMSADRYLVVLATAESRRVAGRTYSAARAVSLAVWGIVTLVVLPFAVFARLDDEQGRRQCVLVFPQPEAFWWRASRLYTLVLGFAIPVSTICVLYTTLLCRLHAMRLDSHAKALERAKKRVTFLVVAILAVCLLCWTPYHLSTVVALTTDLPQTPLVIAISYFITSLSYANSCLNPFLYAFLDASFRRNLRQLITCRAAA
TAAR1 antagonist: human TAAR1 antagonism. Q96RJ0. CHO RD-HGA16 TAAR1, Fluo-8 calcium fluorescence, antagonist. inhibition, % at 3 µM. 360,000 tested, 1.5% active. AID 624466;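 active means inhibition above a per-plate cutoff, the mean inhibition of test compounds on that plate plus 3 SD, cut at about 49% in these data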
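Test system – hTAAR1-expressing CHO RD-HGA16 cells, Gα16-coupled · Also added – β-PEA at EC80 concentration, post-compound challenge · Compound – 3 µM, single point · Incubation – dye loading 75 min at 37 °C, then 30 min room temperature · Measured by – Fluo-8 intracellular calcium dye fluorescence, real-time kinetic reads · Benchmarks – vehicle and agonist controls · Replicates – singlicate, one well per test compound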
TAAR1 agonist: human TAAR1 agonism. Q96RJ0. activation, % at 3 µM. 360,000 tested, 0.99% active. AID 624467. CHO RD-HGA16 TAAR1, Fluo-8 calcium fluorescence; vehicle wells 0%, saturating PEA agonist 100%;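 active means activation above the mean activation of all test compounds in the run plus 3 SD, cut at about 38% in these data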
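Test system: RD-HGA16 (CHO) cells co-expressing Gα16 and hTAAR1 / Benchmarks: DMSO vehicle as 0%, PEA at EC100 as 100% / Repeats: no replicates (n 1) / Measure: % activation from peak over basal fluorescence ratio, DMSO-to-PEA scaled / Timing: 17-24 h plating, Fluo-8 75 min 37 °C, 30 min RT / Technique: kinetic Fluo-8 calcium fluorescence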
OX1R antag-2: blocks the human orexin 1 receptor; CHO/OX1R cells, Fluo-8 calcium fluorescence, orexin A; 330,000 tested, 0.43% active; AID 434989; inhibition, % at 5 µM;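 active means inhibition above its plate's threshold, mean inhibition of all tested compounds on the plate plus 3 SD, cut at about 37% in these data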
CHO parental Ca: counter-screen for OX1R antagonists: effect in parental CHO cells; parental CHO-K1, ATP-induced calcium, Fluo-8 fluorescence; inhibition, % at 5.6 µM; 330,000 tested, 0.63% active; AID 463079;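 active means inhibition above that plate's mean sample inhibition plus 3 SD, cut at about 26% in these data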
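Material – parental CHO cells · Reagent – ATP stimulus · Compound – single nominal dose of 5.6 µM per compound · Detection – Fluo-8 fluorescence · Read-out basis – percent inhibition of calcium signal · Controls – ATP-challenged DMSO wells low, unchallenged DMSO wells high · Repeats – no replicates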
TAAR1 ag conf: human TAAR1 agonism, confirmed; AID 651783; activation, % at 3 µM; 2,400 tested, 82% active; shares compounds with TAAR1 agonist; CHO RD-HGA16 TAAR1, Fluo-8 calcium fluorescence; scaled: DMSO 0%, maximal phenethylamine 100%;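 active means activation above a cutoff set at the run's mean compound activation plus 3 SD, cut at about 39% in these data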
Ga16 nonsel ag: nonselective agonism, TAAR1 counter-screen. AID 651787. shares compounds with TAAR1 agonist. activation, % at 3 µM. CHO-Ga16 parental, Fluo-8 calcium fluorescence; normalized to maximal ATP response, DMSO zero. 2,400 tested, 50% active;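 active means activation above the run cutoff, the mean activation over all tested wells plus 3 SD, cut at about 12% in these data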
TAAR1 desensitize: TAAR1 response desensitization, agonist counter-screen; shares compounds with TAAR1 agonist; CHO RD-HGA16 hTAAR1, Fluo-8 calcium, beta-PEA response inhibition; inhibition, % at 3 µM; 2,400 tested, 46% active;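 active means inhibition above the run cutoff, the mean inhibition of all test compounds plus 3 SD, cut at about 49% in these data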;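 further: beta-PEA stimulus applied at its EC80; loss of beta-PEA calcium signal after compound pretreatment read as receptor desensitization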
Ga16 antag count: counter-screen for TAAR1 agonists: nonselective Ga16 antagonists; shares compounds with TAAR1 agonist; CHO-Ga16 ATP-induced calcium, Fluo-8 fluorescence; inhibition, % at 3 µM; 2,400 tested, 39% active;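 active means inhibition above the plate's mean compound inhibition plus 3 SD, computed per plate, cut at about 22% in these data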
Numbers stand for hits; – = inactive; · = not tested or not shown. Only some compounds are listed: those with a hit (about 4.6% of all), similar ones and a draw of the others.

SMILES	OX1R antag-1	GPR7 antag	TAAR1 antagonist	TAAR1 agonist	OX1R antag-2	CHO parental Ca	TAAR1 ag conf	Ga16 nonsel ag	TAAR1 desensitize	Ga16 antag count
NC(=O)COC(=O)c1ccc(Oc2ccccc2)cc1	–	–	–	–	–	–	·	·	·	·
Cc1cccc(CN2CCN(C3CN(Cc4cn(Cc5ccc(Cl)cc5)nn4)S(=O)(=O)C3)CC2)c1 (centres undefined)	·	·	–	–	·	·	·	·	·	·
O=C(/C=C/c1cccc([N+](=O)[O-])c1)N1CCN(c2ccccc2F)CC1	–	–	–	–	–	–	·	·	·	·
O=C(Nc1cnn(Cc2ccc(F)cc2)c1)c1cc(-c2cccs2)on1	–	–	·	·	–	–	·	·	·	·
CSc1nc(C)c2c(n1)N(c1ccc(F)cc1)CC2	–	–	–	–	–	–	·	·	·	·
Cc1cc(C(c2ccc(O)cc2)c2cc(C)c(O)cc2C)c(C)cc1O	–	58.1	85.0	113.0	–	–	131.0	77.5	78.1	41.2
CN(C)c1ccc(C=NCC2COc3ccccc3O2)cc1 (centres undefined)	–	–	–	75	–	–	82	–	59	–
CCC(C)(C)C(=O)Nc1ncc(S(=O)(=O)c2ccc([N+](=O)[O-])cc2)s1	–	–	–	104.2	–	–	75.9	52.1	51.5	41.2
COc1cccc(OCc2cc(C(=O)NCc3ccccn3)no2)c1	–	–	–	–	–	–	·	·	·	·
C=CCn1c(N)c(C(=O)Nc2ccc(C)cc2)sc1=S	–	–	–	62.1	–	–	–	–	–	–
CN1CCN(C(c2ccc(C(F)(F)F)cc2)c2ccc3cccnc3c2O)CC1 (centres undefined)	–	–	–	101.8	–	–	128.7	94.3	63.0	–
Cc1ccc2c(c1)c(C1=c3ccccc3=NC1=O)c(O)n2C	–	–	–	63	–	–	39	16	–	25
COc1ccccc1CNC(=O)COC(=O)CCN=C1NS(=O)(=O)c2ccccc21	–	·	–	–	–	–	·	·	·	·
O=C(C[C@H]1C(=O)N(Cc2ccccc2)C[C@@H]1c1ccc(Br)cc1)Nc1ccc(Br)cc1	·	·	–	–	·	·	·	·	·	·
CC(C)[C@H](NC(=O)c1ccc(Cl)cc1Cl)C(=O)N1CCC[C@H]1C(=O)NCc1ccccc1	·	·	–	–	·	·	·	·	·	·
CCOc1ccccc1N1CCN(Cc2cn[nH]c2-c2ccc(F)cc2)CC1	–	–	–	95	–	–	83	41	–	–
CCOc1ccc(S(=O)(=O)N2CCC(C(=O)N3CCN(c4ccccc4F)CC3)CC2)cc1C	–	–	–	–	–	–	·	·	·	·
CSc1ccccc1OCc1cc(C(=O)N2CCSCC2)no1	–	–	–	–	–	–	·	·	·	·
COc1cccc(-c2nc(CS(=O)CC(=O)NCCc3ccccc3)c(C)o2)c1 (centres undefined)	–	–	–	49	–	–	52	–	–	–
O=C(COc1ccccc1)NNC(=O)c1cc2ccccc2oc1=O	–	–	–	45.3	–	–	71.8	–	–	–
COc1ccc(NC(=O)c2ccc(C)cc2Cl)c([N+](=O)[O-])c1	–	–	–	–	–	–	·	·	·	·
O=[N+]([O-])c1ccccc1S(=O)(=O)NCCSc1ccccc1	–	–	–	–	–	–	·	·	·	·
Cc1ccc(Nc2cc(C)c3c(O)cccc3n2)cc1C	–	–	54.1	97.9	–	–	96.1	28.3	87.4	24.8
COc1cc(C(C)=O)ccc1OCC(O)CNCC(O)c1ccccc1 (centres undefined)	–	–	–	91.0	–	–	97.9	–	73.6	–
Oc1c(C(c2ccccc2)N2CCc3ccccc3C2)sc2ncnn12 (centres undefined)	–	–	–	64.6	–	–	60.8	–	–	–
SMILES	OX1R antag-1	GPR7 antag	TAAR1 antagonist	TAAR1 agonist	OX1R antag-2	CHO parental Ca	TAAR1 ag conf	Ga16 nonsel ag	TAAR1 desensitize	Ga16 antag count
COc1ccccc1CCNC(=O)C(=O)NCC1OCCCN1S(=O)(=O)c1ccc(F)cc1C (centres undefined)	–	–	–	57.8	–	–	64.2	–	–	–
COc1ccc(C2(C)NC(=O)N(CC(=O)c3cc(C)n(C4CC4)c3C)C2=O)cc1 (centres undefined)	–	·	82.8	136.9	52.3	–	104.3	50.0	–	26.2
COc1ccc(NC(=O)N2CCc3ccccc3C2)cc1OC	–	–	–	59	–	–	66	–	–	–
CCCNC(=O)C1(C)CCN(Cc2cccc(OC(=O)c3ccccc3)c2)C1 (centres undefined)	·	·	–	–	·	·	·	·	·	·
O=C(Nc1ccccc1)Nc1nnc([C@H]2C[C@H](O)[C@@H](CO)O2)s1	·	·	–	43.6	·	·	57.3	–	–	–
COc1ccc(S(=O)(=O)N2CCC(C(=O)N3CCc4ccccc4C3)CC2)cc1C	–	–	–	52.1	–	–	76.5	–	–	–
O=C(CSc1ccc2c(c1)OCCO2)Nc1cccnc1	–	–	–	–	–	–	·	·	·	·
c1ccc2c(CC3=NCCN3)cccc2c1	–	–	74	97	–	–	95	–	90	–
CN1C(=O)C2CN(CCc3ccccc3)CNC2N(C)C1=O (centres undefined)	–	–	·	·	–	–	·	–	·	–
CCOCCCn1c(=S)[nH]c2cc(C(=O)NCCc3ccccc3)ccc2c1=O	–	–	–	43.8	–	–	50.5	–	–	–
Cc1cc(C(=O)CCl)c(C)n1CCc1ccccc1	–	–	–	64	–	–	71	–	66	–
Cc1cc(C)c(S(=O)(=O)N2CCCC(C(=O)NC3CC3)C2)c(C)c1 (centres undefined)	–	–	–	–	–	–	·	·	·	·
Nc1nccc(/C=C/c2c(F)cccc2Cl)n1	–	–	–	–	–	–	·	·	·	·
Cc1nc2c(c(=O)c3ccccc3n2C)c(=O)n1C1CCCCCC1	–	–	–	50	–	–	56	51	–	–
CNc1nc(N)c([N+](=O)[O-])c(Nc2ccccc2OC)n1	44.3	–	–	56.0	–	–	79.6	13.2	–	–
